# From PubChem BioAssay
# Compounds with a hit are over-represented: about 1.1% of the library has one in this group of screens.
# ERAP1 inh: blocks human ERAP1 aminopeptidase activity; inhibition, % at 10.7 µM; AID 652197; recombinant ERAP1, Leu-AMC fluorescence, 60 min; 0.15% of 340,000 active;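 active = mean replicate inhibition of at least 30%, or all replicates individually reaching that 30% level; inactive = mean below 30% and not every replicate reaching it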;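 also: 0% = neutral control wells and 100% = L-leucinethiol positive control wells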
# CAL PDZ FP-1: inhibitors of human CAL PDZ peptide binding. Q9HD26. purified CAL PDZ, TMR-peptide fluorescence polarization, 1 h. inhibition, % at 20 µM. 0.02% of 330,000 active;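 active = highest replicate inhibition of at least 40%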;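 also: plate controls were DMSO neutral control wells for no effect and unlabeled competitor peptide control wells for full effect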
#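 Assay system – tagged CAL PDZ protein CerCALP, purified · Timing – 1 h at RT · Compound – single point, 20 µM · Measured by – fluorescence polarization from S- and P-plane intensities, G-factor corrected · Evaluation – inhibition from polarization loss · Probe or stimulus – TMR reporter peptide T*-PRC34 · Buffer or medium – pH 7.4 phosphate-saline buffer, reducing agent, detergent, IgG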
# Rin1-Abl PPI inh: human Rin1-Abl interaction inhibition; TR-FRET Rin1/Abl binding, biochemical; P00519+Q13671; 0.4% of 360,000 active; inhibition, % at 7.35 µM; in the data active = inhibition above about 5%, passing the limit was not always enough
# Target sequence (P00519 whole entry, looked up): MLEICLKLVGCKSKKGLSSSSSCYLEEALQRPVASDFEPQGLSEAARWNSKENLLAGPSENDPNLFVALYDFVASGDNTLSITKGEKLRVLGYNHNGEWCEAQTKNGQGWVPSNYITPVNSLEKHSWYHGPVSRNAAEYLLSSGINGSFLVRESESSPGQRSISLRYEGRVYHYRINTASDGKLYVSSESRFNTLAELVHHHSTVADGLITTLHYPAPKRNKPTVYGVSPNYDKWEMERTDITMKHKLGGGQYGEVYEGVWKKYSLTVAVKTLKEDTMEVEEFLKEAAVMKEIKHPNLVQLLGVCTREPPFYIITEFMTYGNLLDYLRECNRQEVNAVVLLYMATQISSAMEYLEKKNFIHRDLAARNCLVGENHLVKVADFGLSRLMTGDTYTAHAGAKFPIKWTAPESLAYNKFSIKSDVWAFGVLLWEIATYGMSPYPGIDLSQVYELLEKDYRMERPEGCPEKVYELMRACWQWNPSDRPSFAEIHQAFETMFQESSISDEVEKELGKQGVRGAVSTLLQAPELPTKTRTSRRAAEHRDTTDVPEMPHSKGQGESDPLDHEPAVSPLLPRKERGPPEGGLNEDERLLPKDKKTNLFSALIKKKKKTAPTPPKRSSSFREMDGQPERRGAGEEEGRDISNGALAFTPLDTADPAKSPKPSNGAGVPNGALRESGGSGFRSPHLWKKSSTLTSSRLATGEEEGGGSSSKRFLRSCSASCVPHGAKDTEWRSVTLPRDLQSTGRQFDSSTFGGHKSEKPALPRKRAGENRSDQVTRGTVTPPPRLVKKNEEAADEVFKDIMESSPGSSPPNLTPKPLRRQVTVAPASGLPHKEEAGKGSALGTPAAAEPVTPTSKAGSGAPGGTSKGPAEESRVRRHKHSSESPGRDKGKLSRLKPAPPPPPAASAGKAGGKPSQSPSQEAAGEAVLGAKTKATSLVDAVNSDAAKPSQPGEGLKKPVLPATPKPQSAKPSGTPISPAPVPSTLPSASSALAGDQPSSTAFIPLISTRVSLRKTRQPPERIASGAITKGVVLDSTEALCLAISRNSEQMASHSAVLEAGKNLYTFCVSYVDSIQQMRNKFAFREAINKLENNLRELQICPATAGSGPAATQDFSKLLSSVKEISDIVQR
# Target sequence (Q13671 whole entry, looked up): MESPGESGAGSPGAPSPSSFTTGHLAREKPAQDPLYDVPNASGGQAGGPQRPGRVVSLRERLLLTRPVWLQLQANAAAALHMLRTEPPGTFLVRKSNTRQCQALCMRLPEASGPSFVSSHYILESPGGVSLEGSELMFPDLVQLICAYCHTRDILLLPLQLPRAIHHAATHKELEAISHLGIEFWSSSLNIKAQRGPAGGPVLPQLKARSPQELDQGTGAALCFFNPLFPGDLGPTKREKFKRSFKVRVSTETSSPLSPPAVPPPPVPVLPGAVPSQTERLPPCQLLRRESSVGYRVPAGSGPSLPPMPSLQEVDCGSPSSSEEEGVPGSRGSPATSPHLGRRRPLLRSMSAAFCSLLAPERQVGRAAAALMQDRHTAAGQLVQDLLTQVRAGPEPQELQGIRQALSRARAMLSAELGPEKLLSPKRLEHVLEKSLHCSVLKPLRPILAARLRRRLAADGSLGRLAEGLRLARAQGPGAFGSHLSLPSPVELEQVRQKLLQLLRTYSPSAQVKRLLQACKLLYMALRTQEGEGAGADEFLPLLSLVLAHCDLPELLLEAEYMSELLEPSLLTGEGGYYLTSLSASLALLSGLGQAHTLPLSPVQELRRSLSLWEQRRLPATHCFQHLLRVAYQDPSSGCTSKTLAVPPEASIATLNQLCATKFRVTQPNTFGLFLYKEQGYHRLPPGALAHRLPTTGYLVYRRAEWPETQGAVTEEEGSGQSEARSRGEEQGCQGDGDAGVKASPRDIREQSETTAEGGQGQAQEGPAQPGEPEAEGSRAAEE
# CAL PDZ FP-2: inhibitors of human CAL PDZ peptide binding; Q9HD26; purified CAL PDZ, TMR-peptide fluorescence polarization, 1 h; inhibition, % at 24.9 µM; 0.92% of 300,000 active; AID 602252;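 active = mean inhibition of at least 30% with at least half of replicates also reaching 30%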;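 also: 0% = DMSO neutral control and 100% = excess unlabeled competitor peptide PRC23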
# ERp5 block: inhibitors of human ERp5; ERp5 insulin aggregation, absorbance 650 nm, 90 min; inhibition, % at 9.99 µM; Q15084; 0.05% of 350,000 active;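 active = mean replicate inhibition above about 25%, with every replicate also reaching it, limit read from the data, passing the limit was not always enough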
# PDI inh: PDI (human) enzyme inhibition; PDI insulin aggregation turbidity, A650, 90 min; AID 588391; inhibition, % at 10 µM; 0.052% of 350,000 active; P07237;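 active = mean inhibition across replicates of 30% or more, whatever share of single replicates reach that level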
# * = called active by the depositor; . = no result given; + = active, no number; ! = not confirmed by another sample.
SMILES,ERAP1 inh,CAL PDZ FP-1,Rin1-Abl PPI inh,CAL PDZ FP-2,ERp5 block,PDI inh
CC1CC1C(=O)N1CCN(S(=O)(=O)c2cc(C(F)(F)F)cc(C(F)(F)F)c2)CC1 (centres undefined),-2,0,3,76*,-10,-9
C[C@@H]1CN([C@H](C)CO)C(=O)c2cccc(NC(=O)c3ccc(-c4nccs4)cc3)c2O[C@H]1CN(C)CC1CC1,1,.,.,.,4,.
Cc1nc2ccccn2c1-c1ccnc(=S)[nH]1,3,-1,-1,+,4,13
C[C@H](CO)N1C[C@H](C)[C@H](CN(C)C(=O)Nc2ccccc2)Oc2ncccc2C1=O,49*,.,.,.,22,.
CCNC(=O)NC(=O)C(C)OC(=O)c1ccc(SC)cc1OC (centres undefined),14,2,1,-2,3,-2
CN1C(=O)c2cc(NC(=O)C3CC3)ccc2OC[C@H]2O[C@@H](CC(=O)NCCc3ccncc3)CC[C@H]21,0,.,.,.,0,.
C[C@H](CO)N1C[C@H](C)[C@H](CN(C)C(=O)NC2CCCCC2)OCCCC[C@H](C)Oc2ccc(NS(=O)(=O)c3ccc(Cl)cc3)cc2C1=O,0,.,.,.,-7,.
COC(=O)CCC(=O)N1CCOCCOCCOCC1,-1,0,-1,40*,3,5
CC(C)CC(=O)Nc1ccnn1C1CCN(C(=O)c2ccc(Cl)cc2F)CC1,2,0,2,1,1,1
O=C1c2c(O)ccc(O)c2C(=O)c2c(NCCNCCO)ccc(NCCNCCO)c21,39*!,5,-34,-4,-6,-11
CC(C)CNC(=O)CSc1ccc(S(=O)(=O)N2CCN(C)CC2)cn1,-6,0,2,39*,1,-7
CC1CCC(C(C)C)C(OCC(O)CNC(C)c2ccccc2)C1 (centres undefined),5,0,-2,4,1,-6
Cc1ccc2[nH]c3c(c2c1)CN(C(=O)CN1CCCc2ccccc21)CC3,.,-1,-4,58*,.,-10
CC#CC[N+](C)(C)CC(=O)c1ccccc1,5,-3,-1,-11,-1,5
O=C(Nc1ccc(N2CCOCC2)c(S(=O)(=O)Nc2cc(Cl)ccc2Cl)c1)c1cccnc1,.,0,-6,-7,-3,2
O=C(CSc1nc2ccccc2c(=O)n1-c1ccccc1)NCC1CCCO1 (centres undefined),82*,0,1,.,1,-3
O=C(NCc1ccncc1)C1Cc2c(-c3ccc(Cl)cc3)ccnc2O1 (centres undefined),0,.,-2,.,0,-2
O=C(C#Cc1ccccc1)Nc1ccc(F)cc1,0,0,-2,-5,1,2
COCCSc1nnc(NC(=O)c2ccc(OC)c([N+](=O)[O-])c2)s1,-1,1,-4,53*,-1,-2
C=CCOc1cccc(C(=O)N2CCCC(CCC(=O)NCc3ccccc3F)C2)c1 (centres undefined),-2,0,-2,74*,9,-6
Cc1cc(C)n(/N=C\c2c(O)ccc3ccccc23)c(=O)c1C(N)=O,.,0,-1,50*,.,2
O=C1c2ccccc2C(=O)c2c(O)c(O)cc(O)c21,0,1,1,3,5,-4
C[C@@H]1CN([C@H](C)CO)C(=O)c2cc(-c3cccc(C#N)c3)cnc2O[C@@H]1CN(C)Cc1cncnc1,0,.,.,.,3,.
CCC(=O)N(C)C[C@H]1Oc2ncc(C#Cc3ccccc3OC)cc2C(=O)N([C@@H](C)CO)C[C@H]1C,2,.,.,.,-3,.
CCOc1cc(/C=C2\C(=O)N(c3ccc(C(N)=O)cc3)N=C2C)ccc1OC(=O)c1cccs1,.,-1,0,0,.,-18
SMILES,ERAP1 inh,CAL PDZ FP-1,Rin1-Abl PPI inh,CAL PDZ FP-2,ERp5 block,PDI inh
Cc1cc([N+](=O)[O-])nn1CC(=O)Nc1cc(F)ccc1F,.,-2,-2,69*,2,-1
COc1ccc(N)cc1C#N,-1,0,-4,5,-7,-7
Cc1nnc2sc(SCC(=O)Nc3cccc(Cl)c3)nn2c1=O,0,12,-2,99*,2,-2
COc1ccccc1N1CCN(C2CCCN(C(=O)c3cc(C4CC4)on3)C2)CC1 (centres undefined),-2,1,-3,128*,-12,-9
C=CCN1C=CC=C/C1=C1\SC(=S)N(C)C1=O,6,-1,-5,35*,3,7
Cn1c(=O)n(C)c2cc3[nH]cnc3cc21,3,-1,3,42*,3,-5
CCC[N+](C)(C)C(C)C(OC(C)=O)c1ccccc1 (centres undefined),41*,1,2,-1,6,-2
C[C@H](CO)N1C[C@H](C)[C@H](CN(C)S(=O)(=O)c2cccs2)Oc2ncc(C#CC(C)(C)O)cc2C1=O,-2,.,.,.,-2,.
Cc1ccc2[nH]c3c(c2c1)CN(C(=O)CN1CCCCC1)CC3,6,.,.,.,2,.
Cc1ccc(C(C)C)cc1OCCn1cncn1,-1,.,3,66*,0,-2
Cc1ccc(Nc2nc(NCC3CCCO3)nc(N)c2[N+](=O)[O-])cc1C (centres undefined),2,0,2,31*,2,-3
O=C(C1CC1)N1CC(=O)N2[C@H](C1)[C@@H](c1ccc(Br)cc1)[C@@H]2CO,-1,.,.,.,0,.
Oc1c(Cl)cc(CN2CCCCC2)c2cccnc12,.,.,12*,-4,.,4
COc1ccccc1S(=O)(=O)N[C@@H]1C=C[C@H](CC(=O)N2CCCCC2)O[C@@H]1CO,4,.,.,.,0,.
O=c1[nH]c2ccccc2c(O)c1O,.,1,20*,-3,-1,.
CCOC(=O)Cn1c(C)nc2ccccc21,.,-1,2,-4,.,2
C[C@@H]1CCCCO[C@H](CN(C)C(=O)c2ccccc2)[C@@H](C)CN([C@@H](C)CO)C(=O)c2cc(NS(=O)(=O)c3cccs3)ccc2O1,4,.,.,.,4,.
Cc1cc(C)nc(N(C#N)Cc2cccc([N+](=O)[O-])c2)n1,.,-1,-1,46*,.,11
CCN(CC)S(=O)(=O)c1cc(NC(=O)c2ccc(-n3cncn3)c([N+](=O)[O-])c2)ccc1C,3,0,2,-3,25*,-5
O=C(COC(=O)c1cc(=O)[nH]c2ccccc12)NC1CCCCC1,0,-1,-5,.,4,0
Cc1ccc(S(=O)(=O)N[C@H]2C=C[C@@H](CC(=O)NCc3ccccc3F)O[C@H]2CO)cc1,-1,.,.,.,-2,.
